pPAFAH FP inh – pPAFAH enzyme inhibitors, primary screen, biochemical, fluorescence polarization, human; Platelet-activating factor acetylhydrolase (Homo sapiens), Q13093; recombinant pPAFAH, FP-rhodamine probe fluorescence polarization; inhibition, % at 3.39 µM; 1.5% of 330,000 active;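 active = inhibition above the mean inhibition across the screen plus 3 SD, cut at about 25% in these data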;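 note: inhibitors block binding of the rhodamine activity-based probe so polarization drops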
PAFAH1B2 FP inh – PAFAH1B2 enzyme inhibitors, primary screen, biochemical, fluorescence polarization, human; Platelet-activating factor acetylhydrolase IB subunit alpha2 (Homo sapiens), P68402; recombinant PAFAH1B2, FP-rhodamine activity probe; inhibition, % at 3.39 µM; 1.2% of 340,000 active; AID 492953, 2010;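 active = inhibition above the mean of all tested compounds plus 3 SD, cut at about 24% in these data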
NR3A LBD binder – binders of NR3A ligand-binding domain, primary screen, biophysical, differential scanning fluorimetry, uHTS; Glutamate receptor ionotropic, NMDA 3A (GRIN3A) ligand-binding domain; NR3A LBD differential scanning fluorimetry, Tm shift; 0% = protein alone, 100% = glycine-bound protein; Tm shift relative to glycine control, % at 25 µM; 2.5% of 340,000 active; AID 1259313, 2017;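 active = melting temperature shift of at least 10% of the positive control shift, at one fixed dose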
PAFAH2 FP inh – PAFAH2 enzyme inhibitors, primary screen, biochemical, fluorescence polarization, human; AID 492956, 2010; Platelet-activating factor acetylhydrolase 2, cytoplasmic (Homo sapiens), Q99487; recombinant PAFAH2, FP-rhodamine activity probe; 0.99% of 340,000 active; inhibition, % at 3.39 µM;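 active = inhibition above the mean over all tested compounds plus 3 SD, cut at about 30% in these data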;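 note: inhibitors block probe labeling of enzyme so polarization drops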
PAFAH1B3 FP inh – PAFAH1B3 enzyme inhibitors, primary screen, biochemical, fluorescence polarization, human; recombinant PAFAH1B3, FP-rhodamine probe; inhibition, % at 3.39 µM; 0.28% of 340,000 active;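 active = inhibition above the screen-wide average of all tested compounds plus 3 SD, cut at about 25% in these data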
Target sequence (Q15102 whole entry, looked up): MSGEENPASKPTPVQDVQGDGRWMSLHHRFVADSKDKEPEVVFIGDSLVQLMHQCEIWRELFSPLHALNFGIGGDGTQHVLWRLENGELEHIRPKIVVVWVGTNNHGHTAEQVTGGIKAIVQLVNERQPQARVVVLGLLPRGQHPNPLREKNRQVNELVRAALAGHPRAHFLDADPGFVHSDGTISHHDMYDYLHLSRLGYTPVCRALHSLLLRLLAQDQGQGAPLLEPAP
UCH37 inh – inhibitors of human UCH37 deubiquitinase, primary screen, biochemical, Ub-AMC cleavage, fluorescence; Ubiquitin carboxyl-terminal hydrolase isozyme L5 (Homo sapiens), Q9Y5K5; AID 588478, 2011; 0.33% of 330,000 active; purified proteasome/UCH37; inhibition, % (concentration not given with the values);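 active = mean inhibition over replicate wells above about 20%, limit read from the data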
Target sequence (Q9Y5K5 whole entry, looked up): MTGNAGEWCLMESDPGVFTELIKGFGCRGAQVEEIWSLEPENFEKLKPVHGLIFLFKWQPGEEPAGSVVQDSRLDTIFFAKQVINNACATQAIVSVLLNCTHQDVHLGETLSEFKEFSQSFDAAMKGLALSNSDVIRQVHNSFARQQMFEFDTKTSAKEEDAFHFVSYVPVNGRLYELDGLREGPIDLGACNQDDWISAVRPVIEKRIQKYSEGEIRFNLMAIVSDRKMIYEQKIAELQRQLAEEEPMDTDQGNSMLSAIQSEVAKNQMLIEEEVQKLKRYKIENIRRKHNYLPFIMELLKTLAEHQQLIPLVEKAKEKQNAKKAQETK
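system = Proteasome-associated human UCH37 deubiquitinase | amount = 0.15 nM proteasome as dispensed | medium = pH 7.4 Tris-HCl (50 mM) with ovalbumin, ATP-MgCl2, DTT | incubation = 30 min preincubation with enzyme, 25 min cleavage at room temperature | detection = AMC fluorescence 355/460 nm | read-out basis = percent inhibition | controls = no-proteasome and no-compound wells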
A number is an active result; - = inactive; . = no result given; ! = not active in a repeat. Shown are actives, neighbours in structure and some others; about 4.8% of the full set was active somewhere.

SMILES	pPAFAH FP inh	PAFAH1B2 FP inh	NR3A LBD binder	PAFAH2 FP inh	PAFAH1B3 FP inh	UCH37 inh
C=CCn1c(SCC(=O)c2ccc(OC)cc2)nnc1-c1cc2cccc(OC)c2o1	-	-	-	-	-	-
Clc1ccc2c(NN=Cc3ccc(Br)cc3)ccnc2c1	.	.	.	.	.	-
CCO/C(=C/c1sc2ccc(OC)cc2[n+]1CCCS(=O)(=O)[O-])CC	-	-	-	-	-	21.3
COc1ccc2cc(C(c3nnnn3C(C)(C)C)N3CCc4ccccc4C3)c(=O)[nH]c2c1 (centres undefined)	34	.	.	.	.	.
COc1ccc(C=NNC(=O)C2c3ccccc3-c3ccccc32)cc1	.	.	.	.	.	-
c1ccc(OCCOCCN2CCOCC2)cc1	-	-	-	-	-	-
O=C(Nc1ccc(Cl)c(Cl)c1)c1ccncc1	-	-	-	-	-	-
COc1ccc(/C=C\C(=O)c2c(O)ccc3c(C)cc(=O)oc23)cc1OC	-	-	13.6	-	-	-
CCc1cccc2sc(NC(=O)C3CC3)nc12	-	-	12.3	-	-	-
COc1ccc(NS(=O)(=O)c2ccc(C(=O)N3CCCCCC3)cc2)cc1	-	-	-	-	-	-
O=c1oc2ccccc2nc1/C=C(O)/C=C\c1ccccc1	32.8	-	-	-	-	.
O=C(Cc1ccccc1)NC1(O)C(=O)c2ccccc2C1=O	-	.	-	.	.	.
CC(NC(=O)c1ccco1)C(=O)N1CCN(C(c2ccccc2)c2ccccc2)CC1 (centres undefined)	-	-	11.1	-	-	-
CC(=NNC(=O)c1cc(-c2ccc(C)s2)nc2ccccc12)c1cccnc1	.	.	.	.	.	-
COc1ccccc1/C=C/C(=O)NCC(=O)NN=Cc1ccc2c(c1)OCO2	.	.	.	.	.	-
CC(Cc1ccccc1)=NNC(=O)CNC(=O)c1cccc(Cl)c1	.	.	.	.	.	-
O=C1CCC(C(=O)OCc2nnc(-c3ccc(Cl)cc3)o2)=NN1	-	-	-	-	-	-
O=C(CN=C1NS(=O)(=O)c2ccccc21)OCC(=O)c1cc(F)ccc1F	-	-	-	-	-	-
C[C@H](NC(=O)c1[nH]cnc1C(=O)Nc1ccc(Cl)cc1)c1ccccc1	-	-	24.4	-	-	-
O=C1CSC(c2ccc([N+](=O)[O-])cc2)N1C1CCCCC1 (centres undefined)	-	27.4	-	-	-	-
CCCCN(CC)C(=O)c1cc2cc3ccc(Cl)cc3nc2o1	-	-	19.3	-	-	-
COCCN(CCOC)S(=O)(=O)c1ccc(C(=O)Nc2nc(-c3ccccc3)c(C(=O)c3ccccc3)s2)cc1	-	-	-	-	-	-
CC(=O)Nc1ccc(S(=O)(=O)Nc2nc3ccccc3nc2Cl)cc1	-	-	38	-	-	-
Cc1ccc(C=NNC(=O)c2ccc(N(C)S(=O)(=O)c3ccccc3)cc2)cc1	.	.	.	.	.	-
Brc1ccc(CSc2nnc3ccccn23)cc1	-	29.7	-	-	-	-
SMILES	pPAFAH FP inh	PAFAH1B2 FP inh	NR3A LBD binder	PAFAH2 FP inh	PAFAH1B3 FP inh	UCH37 inh
CC(=O)c1ccc(NC(=O)Nc2cccc3ccccc23)cc1	.	-	13	-	-	-
CC(Cc1ccccc1)=NNC(=O)CNC(=O)Cc1ccc(Cl)cc1	.	.	.	.	.	-
COc1cc(/C=N/NC(=O)[C@H](Cc2c[nH]c3ccccc23)NC(=O)OCC(C)C)cc([N+](=O)[O-])c1O	29.5	24.4	-	-	-	.
NC(=S)NN=C1CCOc2ccc(F)cc21	.	.	.	.	.	-
CCOC(=O)Cc1cc(=O)[nH]c(N=C(NC(=O)c2ccccc2)Nc2ccccc2C(F)(F)F)n1	.	.	.	.	.	-
O=C(Cc1ccccc1)Nc1ccc(C(=O)NCC2COc3ccccc3O2)cc1 (centres undefined)	-	-	22	-	-	-
CCCNC(=O)c1ccc2nc(-c3ccccc3)c(-c3ccccc3)nc2c1	-	-	-	-	-	-
CCOc1ccccc1OCC(=O)Nc1ccc(N2CCCCC2)cc1	-	-	-	-	-	-
Cc1cc(C)nc(NC(=O)/C=C/c2ccccc2Cl)n1	-	-	-	-	-	-
Cc1ccc(Cl)c(NC(=O)COC(=O)C2CCC2)c1Cl	-	-	-	-	-	-
NC(=S)n1[nH]c(-c2ccc([N+](=O)[O-])cc2)c(N=Nc2ccc(Cl)cc2)c1=O	.	-	28	41	-	-
N#Cc1cnc(Nc2ccc(F)cc2)nc1N	-	-	13.3	-	-	-
COc1ccc(C(=O)NN=C(C)CC(=O)Nc2ccc(Cl)cn2)cc1	.	.	.	.	.	-
Cc1nc2c(o1)CCc1ccccc1C2N1CCN(C)CC1 (centres undefined)	-	-	13.0!	-	-	-
CC1(C)CC(=NNC(=O)c2n[nH]c3c2CCC3)CC(C)(C)N1	-	-	-	-	-	31.3
Cn1cccc1-c1nc2ccc(NC(=O)c3ccc([N+](=O)[O-])cc3)cc2[nH]1	-	-	27.1	-	-	.
Cc1ccc(-c2ccc(C(=O)Nc3cccc(F)c3)o2)c2ccccc12	-	-	16.8	-	-	-
COc1ccccc1NC(=O)CC1C(=O)NCCN1C(=O)Nc1ccc(Cl)c(Cl)c1 (centres undefined)	-	-	11.9	-	-	-
COCCn1c(=NC(=O)C2COc3ccccc3O2)sc2cc(S(N)(=O)=O)ccc21 (centres undefined)	-	-	17.1	-	-	.
O=C(CSc1nnc(SCc2cccc3ccccc23)s1)NN=C/C=C/c1ccccc1[N+](=O)[O-]	.	.	.	.	.	-
CC(C)ON=C1C(=O)N(c2ccccc2)c2ccccc21	.	.	.	.	.	-
Cc1cc(Br)c(OCc2ccc(C(=O)N/N=C3\CC4CC=CC34)cc2)c(Br)c1 (centres undefined)	-	-	12.2	-	-	.
CN=c1scc(C)n1N=Cc1ccc(O)cc1O	.	.	.	.	.	-
Cc1cccc2cc(/C=N/NC(=O)c3ccccc3O)c(Cl)nc12	-	-	29	-	-	.
C[C@@H](NC(=O)c1[nH]cnc1C(=O)Nc1ccc(Cl)cc1)c1ccccc1	-	-	-	-	-	-
COc1ccc(/C=N/NC(=O)c2cccc(NC(=O)c3ccc(Cl)cc3)c2)c(OC)c1	-	-	11	-	-	.
COc1cc(C)c(CNc2cc(C)cc(C)c2)cc1C	-	-	20.4	-	-	-
COc1cccc(-c2nnc(Nc3nc4c(F)cccc4s3)o2)c1	29.4	-	-	-	-	-
Cc1ccc(NC(=O)CS(=O)CC(=O)Nc2ccc3c(c2)OCO3)cc1Cl (centres undefined)	-	-	30	-	-	-
